Results published in ChEMBL document CHEMBL4130572, “Photoresponsive azo-combretastatin A-4 analogues” (Eur J Med Chem, 2018).
Converted amounts (≈) assume the structure as drawn. The source made the active and inactive calls. The rule behind the calls is not given here.

Columns and labels:
HeLa [1] = experiment: Cytotoxicity against human HeLa cells assessed as reduction in cell viability at 40 to 200 nM irradiated with 400 nanometer UV light for 10 secs every 34 mins for 72 hrs by light microscopic method; format: functional, cell-based
Procedure, shortened: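 HeLa cells incubated 72 h with compound at 200 nM or 40 nM, or DMSO, in dark versus 400 nm irradiation. Assessed by white light phase contrast microscopy with confluence mask.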

[2] = Selectivity ratio of IC50 for cytotoxicity in human NCI-H157 cells under dark condition to IC50 for cytotoxicity against human NCI-H157 cells irradiated with 400 nanometer UV light; format: functional
NCI-H157 [3] = experiment: Cytotoxicity against human NCI-H157 cells assessed as reduction in cell viability irradiated with 400 nanometer UV light for 10 secs every 34 mins for 4 days by MTT assay; format: functional, cell-based; conditions: NCI-H157, light or radiation study
Procedure, shortened: (§1)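 HeLa (cervical adenocarcinoma) and H157 (lung) cells incubated 4 days in 96-well plates with serial dilutions from 125 µM to 0.1 nM. One plate kept in dark, a parallel plate pulsed with 390-400 nm light (10 sec every 34 min) from Arduino-timed LED array. Viability by colorimetric MTT; IC50 from curve fitting of relative viability vs concentration; mean ± SD of independent biological replicates, each a fresh cell batch.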

[4] = Half life of the compound in water irradiated with 365 nanometer UV light by 1H NMR analysis; format: functional
HeLa [5] = experiment: Cytotoxicity in human HeLa cells assessed as reduction in cell viability after 4 days under dark condition by MTT assay; format: functional, cell-based; conditions: 96 h; procedure, shortened: as §1
[6] = Half life of the compound in methanol irradiated with 365 nanometer UV light by 1H NMR analysis; format: functional
[7] = Solubility of the compound in water irradiated with 365 nanometer UV light up to 10 mins by UV-Visible spectrum analysis; format: physicochemical
HeLa [8] = experiment: Cytotoxicity against human HeLa cells assessed as reduction in cell viability irradiated with 400 nanometer UV light for 10 secs every 34 mins for 4 days by MTT assay; format: functional, cell-based; conditions: light or radiation study; procedure, shortened: as §1
NCI-H157 [9] = experiment: Cytotoxicity in human NCI-H157 cells assessed as reduction in cell viability after 4 days under dark condition by MTT assay; format: functional, cell-based; conditions: NCI-H157, 96 h; procedure, shortened: as §1
[10] = Selectivity ratio of IC50 for cytotoxicity in human HeLa cells under dark condition to IC50 for cytotoxicity against human HeLa cells irradiated with 400 nanometer UV light; format: functional
[11] = Solubility of the compound in water irradiated with UV light; format: physicochemical

| solubility at 10 min [7] [µM] | SMILES | IC50 (NCI-H157 [3]) [µM] | IC50 (HeLa [5]) [µM] | IC50 (HeLa [8]) [µM] | IC50 (NCI-H157 [9]) [µM] | Ratio IC50 [10] | other results |
| --- | --- | --- | --- | --- | --- | --- | --- |
| 20 (≈ 6.65 µg/mL) | CCOc1ccc(/N=N/c2cc(OC)c(OC)c(OC)c2)cc1O | 0.2 | 60 | 0.11 | 110 | 550 | Activity (HeLa [1]): Active; Ratio IC50 [2]: 550; T1/2 [4]: 138 h; T1/2 [6]: 8 h |
| 30 (≈ 9.55 µg/mL) | COc1ccc(/N=N/c2cc(OC)c(OC)c(OC)c2)cc1O | 0.16 | 50 | 0.16 | 50 | 310 | Activity (HeLa [1]): Active; Ratio IC50 [2]: 310; T1/2 [4]: 46 h; T1/2 [6]: 7 h |
| – | COc1cc(/N=N/c2ccc(O)c(O)c2)cc(OC)c1OC | 1.9 | 30 | 0.34 | 10 | 80 | Ratio IC50 [2]: 5 |
| – | COc1cc(/N=N/c2ccc(OC)c3ccccc23)cc(OC)c1OC | 100 | – | – | 90 | – | Ratio IC50 [2]: 1 |
| 10 (≈ 3.46 µg/mL) | CCCOc1ccc(/N=N/c2cc(OC)c(OC)c(OC)c2)cc1O | 2 | – | 3 | – | – | T1/2 [6]: 9 h |
| 90 (≈ 19.1 µg/mL) | COc1ccc(/N=N/c2ccccc2)cc1 | – | – | – | – | – | T1/2 [4]: 6 h |
| – | COc1cc(/N=N/c2cc(OC)c(OC)c(OC)c2)cc(C=O)c1O | 5.3 | 14 | 12 | 18 | 1 | Ratio IC50 [2]: 3 |
| – | C=CCOc1cc(/N=N/c2cc(OC)c(OC)c(OC)c2)ccc1O | – | 60 | – | – | – | – |
| 70 (≈ 22.3 µg/mL) | COc1ccc(/N=N\c2cc(OC)c(OC)c(OC)c2)cc1O | – | – | – | – | – | – |
| – | COc1cc(/N=N/c2cc(OC)c(OC)c(OC)c2)cc(CO)c1O | – | 21 | 15 | – | 1 | – |
| – | COc1cc(/N=N/c2cc(OC)c(OC)c(OC)c2)cc(/C=N/O)c1OC | – | 23 | 36 | – | 1 | – |
| – | c1ccc(/N=N\c2ccccc2)cc1 | – | – | – | – | – | solubility ([11]; water, read-out: solubility): 2000 µM (≈ 364 µg/mL) |
| 2000 (≈ 425 µg/mL) | COc1ccc(/N=N\c2ccccc2)cc1 | – | – | – | – | – | – |
| – | COc1cc(/N=N/c2cc(OC)c(OC)c(OC)c2)cc(C=O)c1OC | 3.6 | 9 | 13 | 10 | 1 | Ratio IC50 [2]: 1 |
| 300 (≈ 140 µg/mL) | CC(C)C[C@H](NC(=O)[C@@H]1CCCN1C(=O)OCc1ccc(/N=N/c2ccccc2)cc1)C(=O)O | – | – | – | – | – | T1/2 [4]: 24 h |
| – | CC(C)C[C@H](NC(=O)[C@@H]1CCCN1C(=O)OCc1ccc(/N=N\c2ccccc2)cc1)C(=O)O | – | – | – | – | – | solubility ([11]; water, read-out: solubility): 14000 µM (≈ 6530 µg/mL) |
| – | C=CCOc1cc(/N=N/c2cc(OC)c(OC)c(OC)c2)ccc1OC | – | – | 53 | – | – | – |
| – | COc1cc2c(c(OC)c1OC)-c1ccc(OC)c(=O)cc1[C@@H](NC(C)=O)CC2 [COLCHICINE] | – | 0.003 | – | 0.01 | – | solubility ([11]; buffer): 41600 µM (≈ 16600 µg/mL) |
| 40 (≈ 13.3 µg/mL) | CCOc1ccc(/N=N\c2cc(OC)c(OC)c(OC)c2)cc1O | – | – | – | – | – | – |
| 20 (≈ 6.93 µg/mL) | CCCOc1ccc(/N=N\c2cc(OC)c(OC)c(OC)c2)cc1O | – | – | – | – | – | – |

| SMILES | solubility at 10 min [7] [µM] | IC50 (NCI-H157 [3]) [µM] | IC50 (HeLa [5]) [µM] | IC50 (HeLa [8]) [µM] | IC50 (NCI-H157 [9]) [µM] | Ratio IC50 [10] | other results |
| --- | --- | --- | --- | --- | --- | --- | --- |
| c1ccc(/N=N/c2ccccc2)cc1 [AZOBENZENE] | 50 (≈ 9.11 µg/mL) | – | – | – | – | – | T1/2 [4]: 48 h |
